The results in this text go back to ChEMBL document CHEMBL4316611, “Design, synthesis and evaluation of novel (S)-tryptamine derivatives containing an allyl group and an aryl sulfonamide unit as anticancer agents” (Bioorg Med Chem Lett, 2019).

The subject of assay [1] is HepG2. As to the kind of experiment: Induction of apoptosis in human HepG2 cells assessed as necrotic cells level at 20 uM incubated for 48 hrs by Annexin V-FITC/propidium iodide staining based flow cytometry (reference value: 0.53%). The assay is classed as functional. Background: Flow cytometry measures light scatter and fluorescence of single cells or particles in a stream.

The subject of assay [2] is HepG2. The assay is described as follows: Induction of apoptosis in human HepG2 cells assessed as late apoptotic cells level at 10 uM incubated for 48 hrs by Annexin V-FITC/propidium iodide staining based flow cytometry (reference value: 2.02%). The assay is classed as functional.
For assay [3], the system named is HepG2. As to the kind of experiment: Induction of cell cycle arrest in human HepG2 cells assessed as accumulation at G1 phase at 25 uM incubated for 24 hrs by propidium iodide staining based flow cytometry (reference value: 39.79%). The assay is classed as functional.
Assay [4] deals with HepG2. The assay is described as follows: Induction of cell cycle arrest in human HepG2 cells assessed as accumulation at G1 phase at 35 uM incubated for 24 hrs by propidium iodide staining based flow cytometry (reference value: 39.79%). The assay is classed as functional.
In another assay the test system is A549. As to the kind of experiment: Cytotoxicity in human A549 cells assessed as reduction in cell viability incubated for 48 hrs by MTT assay. The assay is classed as functional, cell-based. The note with it: A549, 48 h. An outline of the steps:
(§1)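 MTT viability assay; cells exposed continuously to compounds for 48 h. IC50 values reported as mean ± SD. Cisplatin served as positive control.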
(Tetrazolium dyes change colour on reduction, which living cells bring about.)

The subject of assay [5] is HepG2. As to the kind of experiment: Induction of apoptosis in human HepG2 cells assessed as late apoptotic cells level at 20 uM incubated for 48 hrs by Annexin V-FITC/propidium iodide staining based flow cytometry (reference value: 2.02%). The assay is classed as functional.
For assay [6], the system named is HepG2. As to the kind of experiment: Induction of cell cycle arrest in human HepG2 cells assessed as accumulation at G1 phase at 15 uM incubated for 24 hrs by propidium iodide staining based flow cytometry (reference value: 39.79%). The assay is classed as functional.
Assay [7] deals with HepG2. The assay is described as follows: Induction of apoptosis in human HepG2 cells assessed as viable cells level at 20 uM incubated for 48 hrs by Annexin V-FITC/propidium iodide staining based flow cytometry (reference value: 94.56%). The assay is classed as functional.
The test system of assay [8] is HepG2. As to the kind of experiment: Induction of apoptosis in human HepG2 cells assessed as early apoptotic cells level at 30 uM incubated for 48 hrs by Annexin V-FITC/propidium iodide staining based flow cytometry (reference value: 2.89%). The assay is classed as functional.
Assay [9] concerns HepG2. The assay is described as follows: Induction of apoptosis in human HepG2 cells assessed as necrotic cells level at 30 uM incubated for 48 hrs by Annexin V-FITC/propidium iodide staining based flow cytometry (reference value: 0.53%). The assay is classed as functional.
The subject of assay [10] is HepG2. As to the kind of experiment: Inhibition of colony formation in human HepG2 cells at 7.5 uM incubated for 14 days by Giemsa staining based assay. The assay is classed as functional. The note with it: HepG2, 336 h. The gist of the method: (§2)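 Colony formation assay: cells exposed at 0, 2.5, 5 and 7.5 μM for 2 weeks. Colonies imaged and quantified by image analysis. Inhibition rate expressed as mean ± SD against control.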

Assay [11] relates to HepG2. As to the kind of experiment: Induction of apoptosis in human HepG2 cells assessed as viable cells level at 30 uM incubated for 48 hrs by Annexin V-FITC/propidium iodide staining based flow cytometry (reference value: 94.56%). The assay is classed as functional.
Assay [12] deals with HepG2. As to the kind of experiment: Induction of apoptosis in human HepG2 cells assessed as early apoptotic cells level at 10 uM incubated for 48 hrs by Annexin V-FITC/propidium iodide staining based flow cytometry (reference value: 2.89%). The assay is classed as functional.
Assay [13] concerns HepG2. As to the kind of experiment: Induction of apoptosis in human HepG2 cells assessed as late apoptotic cells level at 30 uM incubated for 48 hrs by Annexin V-FITC/propidium iodide staining based flow cytometry (reference value: 2.02%). The assay is classed as functional.
The subject of assay [14] is HepG2. As to the kind of experiment: Induction of apoptosis in human HepG2 cells assessed as necrotic cells level at 10 uM incubated for 48 hrs by Annexin V-FITC/propidium iodide staining based flow cytometry (reference value: 0.53%). The assay is classed as functional.
For the next assay, the system named is HeLa. The assay is described as follows: Cytotoxicity in human HeLa cells assessed as reduction in cell viability incubated for 48 hrs by MTT assay. The assay is classed as functional, cell-based. An outline of the steps:
as §1

The next assay relates to CNE. The assay is described as follows: Cytotoxicity in human CNE1 cells assessed as reduction in cell viability incubated for 48 hrs by MTT assay. The assay is classed as functional, cell-based. The gist of the method: as §1
In assay [15] the test system is HepG2. As to the kind of experiment: Cytotoxicity in human HepG2 cells assessed as reduction in cell viability incubated for 48 hrs by MTT assay. The assay is classed as functional, cell-based. The note with it: HepG2, 48 h. An outline of the steps:
as §1

Assay [16] relates to HepG2. The assay is described as follows: Induction of cell cycle arrest in human HepG2 cells assessed as accumulation at G1 phase incubated for 24 hrs by propidium iodide staining based flow cytometry. The assay is classed as functional.
For assay [17], the system named is HepG2. The assay is described as follows: Inhibition of colony formation in human HepG2 cells incubated for 14 days by Giemsa staining based assay. The assay is classed as functional, cell-based. The gist of the method: as §2
Assay [18] relates to HepG2. The assay is described as follows: Induction of apoptosis in human HepG2 cells assessed as viable cells level at 10 uM incubated for 48 hrs by Annexin V-FITC/propidium iodide staining based flow cytometry (reference value: 94.56%). The assay is classed as functional.
For assay [19], the system named is HepG2. As to the kind of experiment: Induction of apoptosis in human HepG2 cells assessed as early apoptotic cells level at 20 uM incubated for 48 hrs by Annexin V-FITC/propidium iodide staining based flow cytometry (reference value: 2.89%). The assay is classed as functional.

Each structure is given as a SMILES string. pIC50: −log10 of the molar value.

As to `C=CC[C@@H](Cc1c[nH]c2ccccc12)NS(=O)(=O)c1c(C(C)C)cc(C(C)C)cc1C(C)C`, the Activity is recorded as 0.75% in the assay on HepG2 [1]; 2.96% with HepG2 [2]; 48.82% in the assay with HepG2 [3]; 53.35% with HepG2 [4]; 4.85% with HepG2 [5]; 44.89% with HepG2 [6]. In addition, the Activity in the assay with HepG2 [7] worked out at 73.08%; in the assay with HepG2 [8], 53.46%; with HepG2 [9], 0.91%; in the assay on HepG2 [11], 25.38%; in the assay on HepG2 [12], 6.63%; with HepG2 [13], 20.25%. Further, the Activity was 0.69% with HepG2 [14], “Dose-dependent effect” with HepG2 [16], 89.7% with HepG2 [18] and 21.29% with HepG2 [19]. Besides, the pIC50 (as a rule, the IC50 on a negative log10 scale, so that one unit is a factor of ten) with A549 is 4.73; in the assay with HeLa, 4.78; in the assay with CNE it was 4.74; in the assay with HepG2 [15], 4.78. Also, at 7.5 µM the inhibition with HepG2 [10] was 95%. The inhibition (commonly the drop in the measured response relative to a control, in per cent) in the assay on HepG2 [17] is “Dose-dependent effect”.

For `CCC[C@@H](Cc1c[nH]c2ccccc12)NS(=O)(=O)c1c(C(C)C)cc(C(C)C)cc1C(C)C`, the negative logarithm of the IC50 (pIC50) in the assay on A549 is 4.40; with HeLa, 4.79; in the assay on CNE, 4.75; in the assay on HepG2 [15], 4.51.

As to `C=CC[C@@H](Cc1c[nH]c2ccccc12)NS(=O)(=O)c1ccc(F)c(Cl)c1`, the pIC50 was 4.38 with A549, 4.47 with HeLa, 4.47 in the assay with CNE and 4.42 in the assay on HepG2 [15].

Turning to `C=CC[C@@H](Cc1c[nH]c2ccccc12)NS(=O)(=O)c1ccccc1OC(F)(F)F`, the pIC50 in the assay on A549 was 4.18; with HeLa it was 4.17; in the assay with CNE, 4.17; with HepG2 [15], 4.40.

Regarding `C=CC[C@@H](Cc1c[nH]c2ccccc12)NS(=O)(=O)c1cc(Br)cc(C(F)(F)F)c1`, the negative-log IC50 (pIC50) in the assay on A549 is 4.53; with HeLa, 4.50; in the assay on CNE, 4.64; with HepG2 [15], 4.60.

`C=CC[C@H](N)Cc1c[nH]c2ccccc12`: the pIC50 in the assay on A549, in the assay with HeLa, in the assay with CNE and in the assay with HepG2 [15] was under 4.00 throughout.

Consider `C=CC[C@@H](Cc1c[nH]c2ccccc12)NS(=O)(=O)c1ccc(Br)c(C)c1`, for which the pIC50 in the assay with A549 is 4.27; in the assay on HeLa it was 4.33; with CNE it was 4.41; in the assay on HepG2 [15], 4.28.

On to `C=CC[C@@H](Cc1c[nH]c2ccccc12)NS(=O)(=O)c1ccc(C)c(F)c1`, for which the pIC50 in the assay with A549 is 4.15; in the assay on HeLa it was 4.36; in the assay with CNE it was 4.40; in the assay on HepG2 [15], 4.41.

`C=CC[C@@H](Cc1c[nH]c2ccccc12)NS(=O)(=O)c1ccc2ccccc2c1`: the pIC50 was 4.26 in the assay with A549, 4.28 with HeLa, 4.34 in the assay on CNE and 4.35 with HepG2 [15].
